Reference: ChEMBL document CHEMBL1135879 (J Med Chem, 2002)

Experiments:
[1] = target: T1, Amine oxidase [flavin-containing] A (Bos taurus, UniProt P21398); experiment: Inhibition of bovine brain mitochondrial Monoamine oxidase A (MAO-A) compared to toloxatone
T1 sequence (P21398 whole entry): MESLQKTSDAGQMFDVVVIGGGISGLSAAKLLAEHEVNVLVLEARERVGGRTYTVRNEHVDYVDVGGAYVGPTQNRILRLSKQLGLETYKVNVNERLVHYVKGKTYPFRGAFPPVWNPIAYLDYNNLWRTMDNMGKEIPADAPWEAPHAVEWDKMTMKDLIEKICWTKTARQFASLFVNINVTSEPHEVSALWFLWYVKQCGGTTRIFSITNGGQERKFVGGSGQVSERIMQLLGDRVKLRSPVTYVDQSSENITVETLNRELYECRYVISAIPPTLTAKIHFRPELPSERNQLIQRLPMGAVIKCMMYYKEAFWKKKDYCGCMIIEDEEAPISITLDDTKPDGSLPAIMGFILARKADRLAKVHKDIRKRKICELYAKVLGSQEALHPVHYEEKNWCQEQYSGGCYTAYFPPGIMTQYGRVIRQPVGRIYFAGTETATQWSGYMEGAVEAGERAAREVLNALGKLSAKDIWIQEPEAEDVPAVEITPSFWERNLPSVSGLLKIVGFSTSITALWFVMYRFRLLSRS
Method in brief: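 Bovine brain mitochondria were isolated by the Basford method. To isolate MAO-A, fractions were preincubated 30 min at 38 °C with 1 μM L-deprenyl. Inhibitors in DMSO were preincubated 30 min, then kynuramine substrate was added, with 30 min further incubation. Product was read fluorimetrically and Ki values derived.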

[2] = target: T2, Amine oxidase [flavin-containing] B (Bos taurus, UniProt P56560); experiment: Inhibition of bovine brain mitochondrial Monoamine oxidase B (MAO-B) compared to toloxatone
T2 sequence (P56560 whole entry): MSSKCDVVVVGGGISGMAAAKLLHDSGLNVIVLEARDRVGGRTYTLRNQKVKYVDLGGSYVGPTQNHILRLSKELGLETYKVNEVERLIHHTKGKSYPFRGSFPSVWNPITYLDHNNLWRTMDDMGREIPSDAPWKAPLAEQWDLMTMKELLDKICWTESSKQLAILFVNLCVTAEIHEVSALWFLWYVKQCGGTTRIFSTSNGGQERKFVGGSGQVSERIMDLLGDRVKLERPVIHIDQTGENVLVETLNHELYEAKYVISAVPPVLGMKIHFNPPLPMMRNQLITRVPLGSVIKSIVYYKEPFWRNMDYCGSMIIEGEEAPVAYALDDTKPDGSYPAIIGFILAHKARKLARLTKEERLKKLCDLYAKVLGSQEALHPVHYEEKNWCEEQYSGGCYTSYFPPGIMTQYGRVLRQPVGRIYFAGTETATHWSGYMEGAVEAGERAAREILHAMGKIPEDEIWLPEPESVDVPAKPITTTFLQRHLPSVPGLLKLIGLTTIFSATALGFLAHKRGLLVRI
Method in brief: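 Bovine brain mitochondrial fractions were isolated by the Basford method. To leave MAO-B activity, fractions were preincubated 30 min at 38 °C with 1 μM clorgyline. Inhibitors in DMSO were preincubated 30 min before kynuramine was added, then incubated 30 min more. Fluorimetric read-out was used and Ki values determined.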

## NC[C@@H]1CN(n2cccc2)C(=O)O1
[1]
  Ki: 1200 nM
[2]
  Ki: 34000 nM

## NC[C@H]1CN(n2cccc2)C(=O)O1
[1]
  Ki: 53000 nM
[2]
  Ki: 4400 nM

## COC[C@@H]1CN(n2cccc2)C(=O)O1
[1]
  Ki: 1000 nM
[2]
  Ki: 23000 nM

## COC[C@H]1CN(n2cccc2)C(=O)O1
[1]
  Ki: 4.9 nM
[2]
  Ki: 50000 nM

## [N-]=[N+]=NC[C@@H]1CN(n2cccc2)C(=O)O1
[1]
  Ki: 2500 nM
[2]
  Ki: 24000 nM

## O=C1O[C@@H](CO)CN1n1cccc1
[1]
  Ki: 90 nM
[2]
  Ki: 9000 nM

## CN(C)C[C@H]1CN(n2cccc2)C(=O)O1
[1]
  Ki: 40000 nM
[2]
  Ki: 140000 nM

## COC[C@@H]1CN(c2ccc(OCC[C@H](O)C(F)(F)F)cc2)C(=O)O1 [(R/R)BEFLOXATONE]
[1]
  Ki: 2.5 nM
[2]
  Ki: 220 nM

## O=C1O[C@@H](CO)CN1n1cccc1.O=C1O[C@H](CO)CN1n1cccc1
[1]
  Ki: 270 nM
[2]
  Ki: 2000 nM

## O=C1O[C@H](CO)CN1n1cccc1
[1]
  Ki: 1200 nM
[2]
  Ki: 2000 nM

## [N-]=[N+]=NC[C@H]1CN(n2cccc2)C(=O)O1
[1]
  Ki: 200 nM
[2]
  Ki: 200000 nM
